Assay results published in ChEMBL document CHEMBL4808182, “Discovery of the Soluble Guanylate Cyclase Activator Runcaciguat (BAY 1101042)” (J Med Chem, 2021).
Calls of active or inactive are those of the source. The calls are words filed in the database; no cut-off is given here.

How the values were obtained:
[1] = Volume of distribution at steady state in Wistar rat at 0.3 mg/kg, iv measured up to 24 hrs by LC-MS analysis; type: ADME, organism-based; details: in vivo, read-out: Vdss
Rattus norvegicus [2] = species: Rattus norvegicus; assay: Effect on left ventricular diastolic pressure in Wistar rat; type: functional
How it was run: (§1)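 Rat hearts in Langendorff perfusion were exposed to 10 nM–10 μM. Coronary perfusion pressure, heart rate, LVDP and +dp/dt were recorded.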

CHO = assay: Activation of recombinant rat sGC expressed in CHO cells in presence of NO-donor S-nitroso N-acetyL-penicillamine by luminescence assay; type: cell-based; details: filed as activator
How it was run: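 Rat sGC-overexpressing CHO reporter cells were treated with test compound combined with NO donor SNAP, and the luminescence signal was read.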

[3] = Activation of recombinant rat sGC expressed in CHO cells pretreated with ODQ for 3 hrs followed by compound treatment by luminescence assay; type: cell-based
Rattus norvegicus [4] = assay: Effect on blood pressure in spontaneous hypertensive Wistar rat at 0.1 mg/kg, po by radiotelemetry; type: functional, organism-based
How it was run: (§2)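 Spontaneously hypertensive rats were given single oral doses of 0.1–3.0 mg/kg. Mean arterial pressure and heart rate were monitored for at least 24 h post dose, as % change.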

Rattus norvegicus [5] = assay: Increase in heart rate in spontaneous hypertensive Wistar rat at 0.1 to 3 mg/kg, po by radiotelemetry relative to control; type: functional; details: dose 0.1-3 mg/kg; how it was run: as §2
[6] = Induction of CYP3A4 in human hepatocytes using phenacetin as substrate incubated for 60 mins by LC-MS/MS analysis; details: 1 h
[7] = molecular target: T1, Guanylate cyclase soluble subunit alpha-1 (Rattus norvegicus) (UniProt P19686); assay: Activation of recombinant rat sGC alpha1 subunit expressed in CHO cells assessed as induction of [32P-cGMP] formation by measuring efficacy using alpha-[32P-GTP] as substrate measured after 6 mins by luminescence assay relative to control; type: cell-based; details: filed as activator
T1 sequence (whole entry): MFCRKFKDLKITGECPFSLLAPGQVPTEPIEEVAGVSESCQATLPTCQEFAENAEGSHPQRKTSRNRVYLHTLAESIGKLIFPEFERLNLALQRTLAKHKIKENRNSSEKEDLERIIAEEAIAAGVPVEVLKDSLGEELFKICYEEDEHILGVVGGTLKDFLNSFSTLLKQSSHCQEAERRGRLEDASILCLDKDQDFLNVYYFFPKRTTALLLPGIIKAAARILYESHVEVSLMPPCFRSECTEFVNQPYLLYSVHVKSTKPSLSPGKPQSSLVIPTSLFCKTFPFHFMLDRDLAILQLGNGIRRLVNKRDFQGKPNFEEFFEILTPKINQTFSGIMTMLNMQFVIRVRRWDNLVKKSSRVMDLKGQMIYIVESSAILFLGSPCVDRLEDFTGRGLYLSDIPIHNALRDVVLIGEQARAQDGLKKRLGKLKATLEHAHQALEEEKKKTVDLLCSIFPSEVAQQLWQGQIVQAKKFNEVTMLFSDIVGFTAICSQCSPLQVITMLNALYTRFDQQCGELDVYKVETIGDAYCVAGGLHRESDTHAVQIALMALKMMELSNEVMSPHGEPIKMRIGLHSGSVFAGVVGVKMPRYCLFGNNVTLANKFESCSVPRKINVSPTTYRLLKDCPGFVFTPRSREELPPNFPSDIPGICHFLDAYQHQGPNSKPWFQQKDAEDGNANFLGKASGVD

Rattus norvegicus [8] = assay: Effect on heart rate in spontaneous hypertensive Wistar rat at 0.1 mg/kg, po by radiotelemetry; type: functional, organism-based; how it was run: as §2
[9] = Oral bioavailability in Wistar rat at 0.3 mg/kg measured up to 24 hrs by LC-MS analysis; type: ADME, organism-based; details: in vivo
Heart = assay: Reduction in coronary perfusion pressure in heart isolated from Wistar rat; type: functional, tissue-based; details: dose 0.01-10 µM; how it was run: as §1
[10] = Blood clearance in Wistar rat at 0.3 mg/kg, iv measured up to 24 hrs by LC-MS analysis; type: ADME, organism-based; details: whole blood
How it was run: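 Rats dosed iv at 0.3 mg/kg; blood clearance determined.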

[11] = Half life in cynomolgus monkey at 0.1 mg/kg, iv measured up to 24 hrs by LC-MS analysis; type: ADME, organism-based, Macaca fascicularis; details: in vivo
[12] = molecular target: T1, Guanylate cyclase soluble subunit alpha-1 (Rattus norvegicus); assay: Activation of recombinant rat sGC alpha1 subunit expressed in CHO cells assessed as induction of [32P-cGMP] formation by measuring fold change at 100 uM using alpha-[32P-GTP] as substrate measured after 6 mins by luminescence assay; details: filed as activator
How it was run: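 Highly purified recombinant sGC enzyme was tested for stimulation of cGMP production across 0.01 to 100 μM of compound. The read-out was fold activation over basal enzyme activity. The method followed earlier published sGC stimulator/activator characterization.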

Rattus norvegicus [13] = assay: In vivo activation of sGC in po dosed renin-transgenic rat carrying [RenTG(mRRen2)27] gene assessed as increase in creatinine clearance pretreated with NO-synthase inhibitor L-NAME followed by compound administration twice daily for 21 days; type: functional, organism-based; details: dose 1-10 mg/kg, time 21.0 day
How it was run: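 L-NAME-treated renin transgenic rats were dosed BID. At study end, protein-to-creatinine ratio (mg/mmol) came from urinary protein and creatinine. Creatinine clearance (mL/min) came from plasma and urinary creatinine plus urine volume.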

[14] = molecular target: T1, Guanylate cyclase soluble subunit alpha-1 (Rattus norvegicus); assay: Activation of recombinant rat sGC alpha1 subunit expressed in CHO cells assessed as induction of [32P-cGMP] formation at 0.01 to 100 uM using alpha-[32P-GTP] as substrate measured after 6 mins in presence of NO by luminescence assay; details: filed as activator, dose 0.01-100 µM
[15] = molecular target: T1, Guanylate cyclase soluble subunit alpha-1 (Rattus norvegicus); assay: Activation of recombinant rat sGC alpha1 subunit expressed in CHO cells assessed as induction of [32P-cGMP] formation using alpha-[32P-GTP] as substrate measured after 6 mins by luminescence assay; type: cell-based; details: filed as activator
[16] = Blood clerance in cynomolgus monkey at 0.1 mg/kg, iv measured up to 24 hrs by LC-MS analysis; type: ADME, organism-based, Macaca fascicularis; details: whole blood
Rattus norvegicus [17] = assay: Reduction in blood pressure in normotensive Wistar rat at 10 mg/kg, po by radiotelemetry relative to control; type: functional; design: scale not given: the % may be the effect or the level left
How it was run: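 Conscious normotensive rats with telemetric implants received oral doses of 1, 3 or 10 mg/kg. Mean arterial pressure and heart rate were recorded continuously beyond 24 h.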

[18] = Half life in Wistar rat at 0.3 mg/kg, iv measured up to 24 hrs by LC-MS analysis; type: ADME, organism-based; details: in vivo
Rattus norvegicus [19] = assay: Reduction in blood pressure in spontaneous hypertensive Wistar rat at 0.3 to 3 mg/kg, po by radiotelemetry relative to control; type: functional; design: scale not given: the % may be the effect or the level left; details: dose 0.3-3 mg/kg
Rattus norvegicus [20] = assay: Cardioprotective activity in renin-transgenic rat carrying [[…]] gene assessed as reduction in heart hypertrophy at 1 to 10 mg/kg, po bid for 21 days; type: functional, organism-based; details: dose 1-10 mg/kg, time 21.0 day
[21] = Volume of distribution at steady state in cynomolgus monkey at 0.1 mg/kg, iv measured up to 24 hrs by LC-MS analysis; type: ADME, organism-based, Macaca fascicularis; details: in vivo, read-out: Vdss
Saphenous artery = assay: Vasorelaxant activity in Chinchilla rabbit saphenous artery assessed as inhibition of phenylephrine-induced contractions; type: functional, tissue-based; details: Oryctolagus cuniculus
[22] = molecular target: T1, Guanylate cyclase soluble subunit alpha-1 (Rattus norvegicus); assay: Activation of recombinant rat sGC alpha1 subunit expressed in CHO cells assessed as induction of [32P-cGMP] formation at 0.01 to 100 uM using alpha-[32P-GTP] as substrate measured after 6 mins in presence of ODQ by luminescence assay; type: cell-based; details: filed as activator, dose 0.01-100 µM

With `C[C@H]([C@H](C(=O)Nc1cc([C@@H](CC(=O)O)C2CC2)ccc1Cl)c1ccc(Cl)cc1)C(F)(F)F` [RUNCACIGUAT] the Vd [1] was 1.4 L/kg, the Activity (Rattus norvegicus [2]) was “inactive” and the Activity (CHO) was “Active”. The EC50 [3] was 2.1 nM, the Activity (Rattus norvegicus [4]) was “inactive” and the Activity (Rattus norvegicus [5]) was “<=20%”. The Activity [6] was 256 nM, the Efficacy [7] was 58% and the Activity (Rattus norvegicus [8]) was “inactive”. The bioavailability [9] was 95%, the Activity (Heart) was “Dose-Dependent Effect” and the clearance [10] was 3.5 mL/min/kg. For the same compound, the half-life [11] was 10 h, the fold change (FC) [12] was 9.3 and the Activity (Rattus norvegicus [13]) was “Dose-Dependent Effect”. For the same compound, the Activity [14] was “Active”, the MEC [15] was 1.8 nM and the clearance [16] was 2.67 mL/min/kg. For the same compound, the Activity (Rattus norvegicus [17]) was “<=15%”, the half-life [18] was 7.5 h and the Activity (Rattus norvegicus [19]) was 5%. The Activity (Rattus norvegicus [20]) was “Active”, the Vd [21] was 1.4 L/kg and the IC50 (Saphenous artery) was 199 nM. For the same compound, the Activity [22] was “Active”.
